Screening results as filed in PubChem.
T cell modulator = modulators of CD8 T cell-vesicle binding, primary screen, mouse 2C CD8+ T cells, flow cytometry; 2C CD8+ T cell-vesicle binding; hits give low values; response (vesicle binding), % at 7 µM; actives 0.068% (n = 330,000); AID 2052, 2009;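 active means response, share of CD8 T cells binding vesicles, and their 90th percentile fluorescence all below set limits, cut at about 80% in these data, passing the limit was not always enough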;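 further: values below 100% mean blocked vesicle binding to the CD8+ T cells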
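System: murine 2C transgenic CD8+ T lymphocytes; also added: QL9-loaded Drosophila micro-vesicles; times: binding 1.5 h at 37 °C; measured by: flow cytometry, PE anti-B7-1 (FL2) versus Alexa647 anti-CD8 (FL8), PFA-fixed; control set: Peptide-free naked vesicles (low) and QL9 vesicles with 0.7% DMSO vehicle (high)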
Casp6 inh = human caspase-6 inhibitors, primary screen, biochemical, VEID-R110 fluorescence, single point, set 2; actives 0.53% (n = 350,000); purified caspase-6, Z-VEID-R110 cleavage fluorescence; P55212; inhibition, % at 12.5 µM;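 active means mean inhibition across replicates at least about 35%, with every replicate also reaching that limit, limit read from the data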;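 further: 0% = median of neutral control wells and 100% = no fluorescence left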
Target sequence (P55212 24-179 limits assumed): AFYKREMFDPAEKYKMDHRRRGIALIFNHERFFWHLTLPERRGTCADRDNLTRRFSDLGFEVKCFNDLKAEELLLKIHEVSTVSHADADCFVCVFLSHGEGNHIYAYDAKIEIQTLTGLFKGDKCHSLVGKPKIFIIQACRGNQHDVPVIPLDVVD
Target sequence (P55212 194-293 limits assumed): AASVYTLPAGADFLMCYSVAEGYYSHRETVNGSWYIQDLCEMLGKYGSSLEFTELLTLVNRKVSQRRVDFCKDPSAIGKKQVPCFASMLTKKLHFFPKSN
Myeloid diff MLP = induction of myeloid progenitor differentiation, primary screen, cell-based, flow cytometry, MLPCN library; ER-HoxA9 myeloid progenitors, lysozyme-GFP differentiation; calls only at 10 µM; actives 1% (n = 360,000); AID 624256, 2012;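 active means normalized GFP-positive differentiation at or above the plate's own cutoff, the solvent-only control mean plus 3 SD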;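 further: cells exposed to compound for four days before flow analysis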
Vif imaging = HIV Vif self-association inhibitors, primary screen, imaging, HEK293T, single point. actives 0.35% (n = 340,000). HEK293T cells, Vif self-association by quenched fluorescence, 24 h. AID 602346, 2012. inhibition, % at 7.49 µM; in the data active means inhibition above about 50%, passing the limit was not always enough
Myeloid diff = inducers of myeloid progenitor differentiation, confirmation, cell-based, GFP/Mac1 flow cytometry, cherry pick 01; calls only; shares compounds with Myeloid diff MLP; ER-HoxA9 myeloid progenitors, GFP/Mac1 double-positive flow; actives 2% (n = 2,300);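 active means share of green or green-and-red cells above 9 and 9% in run 1 or 4 and 3% in run 2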
GFP autofluor = flagged as fluorescent in myeloid differentiation counter-screen | shares compounds with Myeloid diff MLP | actives 7.4% (n = 2,300) | fluorescence response, % (concentration not given with the values) | ER-HoxA9 myeloid progenitors, no estrogen, GFP autofluorescence flow cytometry; vehicle wells 0%, positive control 100% | AID 651707;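 active means over 5% cells positive for green fluorescent reporter, or over 2% positive for both it and APC stain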;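 further: range taken on the double positive population between DMSO and positive control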
Starred values were filed as active, the others as inactive; i = inactive; ? = inconclusive; . = no result given; + = active, no number. Rows were chosen to be rich in hits. Some 1.4% of all compounds tested hit in one or more screens of this group.

SMILES	T cell modulator	Casp6 inh	Myeloid diff MLP	Vif imaging	Myeloid diff	GFP autofluor
Cc1ccc(C(=O)O)cc1NC(=S)NC(=O)c1ccc(COc2ccccc2)cc1	120	38*	i	2	.	.
C=CCn1c(N2CCN(c3ccc(OC)cc3)CC2)nc2c1c(=O)[nH]c(=O)n2C	238	1	i	9	i	0
CCOC(=O)N1CCC(NC(=O)C2CCN(C(=O)c3cc4oc(C)cc4n3Cc3c(F)cccc3Cl)CC2)CC1	175	3	i	-16	.	.
O=C(CN1CCOCC1)N[C@H]1CC[C@@H](CCNC(=O)C2CCCC2)O[C@@H]1CO	.	7	.	.	.	.
C=CC[N+]1(CC#Cc2ccccc2)CCCC1	119	-19	+	4	i	0
C[C@H]1CN([C@@H](C)CO)C(=O)c2cc(NS(=O)(=O)c3cn(C)cn3)ccc2O[C@H]1CN(C)Cc1ccc(-c2ccccc2)cc1	.	4	.	.	.	.
COc1ccccc1-c1ccc(SCc2ccc(F)cc2)nn1	217	-1	+	-4	i	1
COc1ccc(/C=C2/SC(=S)N(Cc3ccccc3)C2=O)cc1O	85	0	i	3	.	.
O=C1S/C(=C\c2ccc(N3CCOCC3)o2)C(=O)N1c1ccccc1	458	.	+	23	i	9.6*
CC(C)(C)c1ccc(C(=O)NC(Cc2ccccc2)C(=O)O)cc1 (centres undefined)	208	.	i	-1	i	0
COc1ccc(NC(=O)CCN2CC(C)OC(C)C2)c(OC)c1 (centres undefined)	503	.	+	9	i	0
CN(C)CCCn1c(N)c(C#N)c2nc3ccccc3nc21	293	-11	i	.	i	0
Cc1ccc(N(C(=O)Cn2nnc(-c3cccs3)n2)C(C(=O)NC2CCCC2)c2ccncc2)cc1 (centres undefined)	570	.	i	2	i	0
COc1ccc(Cn2c(C3CC3)nc3ccc(NC(C)=O)cc3c2=O)cc1	636	.	+	-3	i	0
COc1cc(C2C3=C(CC(C)(C)CC3=O)Nc3ccccc3N2C(C)=O)cc(OC)c1OC (centres undefined)	258	2	i	-2	i	0
COCC#Cc1ccc2c(c1)O[C@H](CN(C)S(C)(=O)=O)[C@@H](C)CN([C@@H](C)CO)S2(=O)=O	.	1	.	.	.	.
CCCN1CCC(=O)N([C@H](CSc2ccc(OC)cc2)Cc2ccccc2)CC1	.	-5	+	-8	.	.
Oc1[nH]c2ccccc2c1C=Nc1ccccc1	282	-2	i	-5	i	0
CCC(=O)N1CCc2cc(Br)cc(S(=O)(=O)CCC(=O)NCC3CCCO3)c21 (centres undefined)	253	.	+	-12	i	0
CC(=O)c1ccc(S(=O)(=O)N2CCN(C(=O)c3ccc(-n4nc(C)c(Cl)c4C)cc3)CC2)cc1	384	-1	i	-5	i	0
O=C(NC1CCCCC1)N1CC(=O)N2[C@H](CO)[C@H](c3ccc(/C=C/c4ccccc4)cc3)[C@H]2C1	.	3	.	.	.	.
COc1ccc(-c2cnc3c(c2)C(=O)N([C@H](C)CO)C[C@H](C)[C@@H](CN(C)C(=O)Cc2cccnc2)O3)cc1	.	-2	.	.	.	.
O=C(NC1(C(F)(F)F)NC(=O)N(Cc2ccco2)C1=O)c1cccnc1 (centres undefined)	584	.	+	12	i	0
Cc1cccn2c(=O)c3cc(C(=O)NCCN4CCOCC4)c(=N)n(CCN4CCOCC4)c3nc12	279	0	.	-1	.	.
CN(c1ccc(C(=O)N/N=C/c2cccc([N+](=O)[O-])c2)cc1)S(=O)(=O)c1ccccc1	225	2	i	-42	i	0
SMILES	T cell modulator	Casp6 inh	Myeloid diff MLP	Vif imaging	Myeloid diff	GFP autofluor
C[C@H](NC(=O)C[C@@H]1C[C@@H]2c3cc(NC(=O)C4CCOCC4)ccc3O[C@@H]2[C@H](CO)O1)c1ccccc1	.	-2	.	.	.	.
CCC(=O)N1C[C@H](C)[C@@H](OC)CN(C)C(=O)c2cc(NC(=O)NC3CCCC3)ccc2OC[C@@H]1C	.	3	.	.	.	.
O=C(C1CCOCC1)N1CC(=O)N2[C@@H](CO)[C@H](c3ccc(/C=C/c4ccccc4)cc3)[C@@H]2C1	.	4	.	.	.	.
CN(C)S(=O)(=O)NCC1CCCN(Cc2cc3ccccc3s2)C1 (centres undefined)	187	-3	i	-12	i	0
O=S(=O)(NCc1ccncc1)c1ccc(F)c(F)c1	.	-3	i	-31	i	0
CCCCCCCNc1cccc(C)c1	331	-1	i	-1	i	1
Cc1ccc(S(=O)(=O)N2C[C@@H]3CCCC[C@@H]3[C@@H](C)[C@H]2c2cn(Cc3ccccc3)c3ccccc23)cc1	.	-1	?	-16	.	.
Cc1occc1-c1nnc(SCC(=O)c2c[nH]c3ccccc23)n1C	372	.	i	-2	.	.
O=C(CN1C(=O)c2ccccc2S1(=O)=O)N1CCCCC1	327	1	i	7	.	.
O=C1C=C(Nc2ccccc2)C(=O)c2ccccc21	443	-1	i	-10	.	.
CN1CCN(C(=O)C[C@@H]2CC[C@H]3[C@@H](COC[C@H](O)CN3CC3CCCCC3)O2)CC1	.	-96	.	.	.	.
COc1ccc(N2CCN(C(=O)c3ccc(C)c(Cl)c3)CC2)cc1	340	.	i	-13	i	0
Cc1ccc([C@H]2C[C@H](n3cc(C4CC4)nn3)[C@@H](O)CN2Cc2cccs2)cc1	.	0	i	8	i	1
Cc1cccc(C)c1-n1c(C)nn(-c2ncc(C(F)(F)F)cc2Cl)c1=O	575	9	i	-8	i	0
CCNC(=O)c1cc2c(=O)n3cccc(C)c3nc2n(Cc2ccc(C)cc2)c1=N	461	.	i	-2	.	.
O=c1[nH]c2ccccc2n2c(C(F)(F)F)nnc12	134	-5	+	-5	i	5.7*
COc1ccc(-c2ccc3oc(-c4ccc(OC)cc4)c(C#CCO)c3c2)cc1	629	0	+	-1	i	0
CCCNC(=O)N[C@H]1CC[C@H](CC(=O)NC2CCCCC2)O[C@H]1CO	.	-2	.	.	.	.
C=CCNc1nc2c(c(=O)n(C)c(=O)n2C)n1Cc1ccc(F)cc1	543	-2	i	-14	i	1
C[C@@H]1CN([C@@H](C)CO)C(=O)c2cc(C#C[C@@H](C)O)cnc2O[C@H]1CN(C)C(=O)Nc1ccc(C(F)(F)F)cc1	.	-1	.	.	.	.
O=C(O)CCC(=O)NNC(=O)c1ccc(-c2ccccc2)cc1	128	.	i	7	i	2
CC1(C)CC(=O)C(C=Nc2ccc(O)cc2)=C(O)C1	.	-1	i	-9	.	.
OC[C@H]1[C@H](c2ccc(-c3ccccc3)cc2)[C@@H]2CN(CCC(F)(F)F)CCCCN12	.	-11	.	.	.	.
c1coc(C2Nc3ccccc3-c3nc4ccccc4n32)c1 (centres undefined)	797	7	i	-7	i	1
